Reference: ChEMBL document CHEMBL2401719, “The development of a new class of inhibitors for betaine-homocysteine S-methyltransferase” (Eur J Med Chem, 2013)

What was measured:
[1] = target: T1, Betaine--homocysteine S-methyltransferase 1 (Homo sapiens) (UniProt Q93088); assay: Inhibition of human recombinant BHMT using N-methyl-[14C]-betaine/D,L-homocysteine as substrate at 20 uM after 30 mins by scintiillation counting analysis
T1 sequence (whole entry): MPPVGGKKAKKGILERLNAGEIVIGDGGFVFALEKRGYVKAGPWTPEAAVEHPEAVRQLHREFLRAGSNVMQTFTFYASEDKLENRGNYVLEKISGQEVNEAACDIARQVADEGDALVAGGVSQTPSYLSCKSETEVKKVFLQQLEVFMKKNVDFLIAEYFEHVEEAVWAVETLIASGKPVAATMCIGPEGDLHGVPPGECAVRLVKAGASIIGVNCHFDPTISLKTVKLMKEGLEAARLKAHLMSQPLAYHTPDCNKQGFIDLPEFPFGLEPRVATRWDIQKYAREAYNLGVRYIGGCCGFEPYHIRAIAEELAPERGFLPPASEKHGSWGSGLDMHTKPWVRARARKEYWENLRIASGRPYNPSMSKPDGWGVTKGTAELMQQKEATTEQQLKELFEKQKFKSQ
How it was run: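 Human recombinant BHMT assayed in pH 7.5 buffer with 0.25 mM betaine and 0.1 mM D,L-homocysteine, compound at a single fixed concentration. Percent inhibition is the average of triplicates, with data reproducible within ±15%.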

[2] = target: T2, Betaine--homocysteine S-methyltransferase 1 (Homo sapiens, UniProt Q93088); assay: Inhibition of human recombinant BHMT using N-methyl-[14C]-betaine/D,L-homocysteine as substrate after 30 mins by scintiillation counting analysis
T2 sequence (Q93088 whole entry): T1 sequence (whole entry)
How it was run: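 Human recombinant BHMT assayed in pH 7.5 buffer with 2 mM betaine and 1 mM D,L-homocysteine. Each IC50 data point was run in duplicate.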

Structure (SMILES) | inhibition [1] | IC50 [2]
O=C(O)CCCCS[C@@H]1CN[C@H](C(=O)O)C1 | 24% | 
O=C(O)CCCCS[C@H]1CN[C@H](C(=O)O)C1 | 0% | 
NC(CCSCCCCC(=O)O)P(=O)(O)O (racemic) | 58% | 219 µM
NC(CCSCCCCC(=O)O)[PH](=O)O (racemic) | 95% | 5 µM
CC(C)(CCSCCC(N)[PH](=O)O)CC(=O)O (racemic) | 99% | 1.1 µM
CNC(=O)C(N)CCSCCCCC(=O)O (racemic) | 8% | 
CS(=O)(=O)NC(=O)C(N)CCSCCCCC(=O)O (racemic) | 67% | 
N#CC(N)CCSCCCCC(=O)O (racemic) | 9% | 
NC(=O)C(N)CCSCCCCC(=O)O (racemic) | 17% | 
NC(CCSCCCCC(=O)O)C(=O)N1CCCCC1 (racemic) | 9% | 
NC(CCSCCCCC(=O)O)c1nc(=O)o[nH]1 (racemic) | 15% | 
NC(CCSCCCCC(=O)O)c1nnn[nH]1 (racemic) | 0% | 
NNC(=O)C(N)CCSCCCCC(=O)O (racemic) | 28% | 
